Test results published in ChEMBL document CHEMBL4342456, “Preventing Morphine-Seeking Behavior through the Re-Engineering of Vincamine's Biological Activity” (J Med Chem, 2020).
Calls of active or inactive are those of the source. No cut-off for these calls is given here.

Tests used:
Cannabinoid receptor 2 [1] = molecular target: T1, Cannabinoid receptor 2 (Homo sapiens, UniProt P34972); assay: Antagonist activity at human Gi/o-coupled CNR2 expressed in CHOK1 cells assessed as inhibition in CP55940-induced beta-arrestin 2 recruitment at 20 uM incubated for 30 mins followed by CP55940 addition and measured after 90 or 180 mins by pathhunter beta-arrestin assay relative to control; assay type: cell-based
T1 sequence (P34972 whole entry): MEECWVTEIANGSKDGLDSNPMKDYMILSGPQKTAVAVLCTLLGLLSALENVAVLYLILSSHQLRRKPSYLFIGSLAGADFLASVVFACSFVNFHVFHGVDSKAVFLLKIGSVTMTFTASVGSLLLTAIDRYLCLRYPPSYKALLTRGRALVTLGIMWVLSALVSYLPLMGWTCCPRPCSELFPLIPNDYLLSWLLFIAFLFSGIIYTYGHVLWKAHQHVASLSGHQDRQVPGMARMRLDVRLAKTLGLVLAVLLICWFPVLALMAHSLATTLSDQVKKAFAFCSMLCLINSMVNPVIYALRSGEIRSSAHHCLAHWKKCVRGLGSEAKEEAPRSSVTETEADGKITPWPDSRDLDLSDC
Summary of the method: (§1)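 PathHunter beta-arrestin recruitment, antagonist mode, run at DiscoverX. Cells seeded and held at 37 °C, then preincubated with test sample for 30 min at 37 °C or room temperature (1% vehicle). Agonist then added at EC80 for 90 or 180 min. IC50 comes from concentration–response runs in the same format.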

Prostacyclin receptor [2] = molecular target: T2, Prostacyclin receptor (Homo sapiens, UniProt P43119); assay: Antagonist activity at human Gs-coupled PTGIR assessed as inhibition in beraprost-induced beta-arrestin 2 recruitment at 20 uM incubated for 30 mins followed by beraprost- addition and measured after 90 or 180 mins by pathhunter beta-arrestin assay relative to control; summary of the method: as §1
T2 sequence (P43119 whole entry): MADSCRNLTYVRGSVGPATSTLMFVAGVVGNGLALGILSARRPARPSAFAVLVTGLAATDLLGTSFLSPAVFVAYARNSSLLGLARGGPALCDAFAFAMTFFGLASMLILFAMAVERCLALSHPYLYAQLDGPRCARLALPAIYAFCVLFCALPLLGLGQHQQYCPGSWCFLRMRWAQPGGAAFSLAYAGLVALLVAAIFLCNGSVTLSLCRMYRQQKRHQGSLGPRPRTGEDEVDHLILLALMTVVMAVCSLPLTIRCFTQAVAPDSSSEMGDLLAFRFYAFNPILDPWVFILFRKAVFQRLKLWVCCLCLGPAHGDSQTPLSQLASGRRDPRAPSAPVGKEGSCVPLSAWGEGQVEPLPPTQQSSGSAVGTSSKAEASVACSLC

[3] = molecular target: C-C chemokine receptor type 8 (Homo sapiens, UniProt P51685); assay: (§2) Antagonist activity at human CCR8 expressed in CHOK1 cells assessed as inhibition in CCL1-induced beta-arrestin 2 recruitment at 20 uM incubated for 30 mins followed by CCL1 addition and measured after 90 or 180 mins by pathhunter beta-arrestin assay relative to control; assay type: cell-based; summary of the method: as §1
Sequence of C-C chemokine receptor type 8 (P51685 whole entry): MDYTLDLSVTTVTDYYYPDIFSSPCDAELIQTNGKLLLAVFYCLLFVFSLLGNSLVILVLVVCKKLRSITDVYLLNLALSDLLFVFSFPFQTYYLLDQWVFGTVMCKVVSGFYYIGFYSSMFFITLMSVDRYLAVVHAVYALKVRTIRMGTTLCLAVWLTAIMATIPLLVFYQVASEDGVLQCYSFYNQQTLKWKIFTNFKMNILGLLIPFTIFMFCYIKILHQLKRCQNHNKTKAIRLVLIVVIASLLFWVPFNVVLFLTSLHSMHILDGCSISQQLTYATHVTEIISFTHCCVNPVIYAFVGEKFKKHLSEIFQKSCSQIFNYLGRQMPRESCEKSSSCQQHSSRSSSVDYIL

[4] = molecular target: T3, Muscarinic acetylcholine receptor M4 (Homo sapiens) (UniProt P08173); assay: as §2, with “Gs/Gi/o-coupled CHRM4” for “CCR8”, “acetylcholine-induced” for “CCL1-induced”, “acetylcholine” for “CCL1”; assay type: cell-based; summary of the method: as §1
T3 sequence (whole entry): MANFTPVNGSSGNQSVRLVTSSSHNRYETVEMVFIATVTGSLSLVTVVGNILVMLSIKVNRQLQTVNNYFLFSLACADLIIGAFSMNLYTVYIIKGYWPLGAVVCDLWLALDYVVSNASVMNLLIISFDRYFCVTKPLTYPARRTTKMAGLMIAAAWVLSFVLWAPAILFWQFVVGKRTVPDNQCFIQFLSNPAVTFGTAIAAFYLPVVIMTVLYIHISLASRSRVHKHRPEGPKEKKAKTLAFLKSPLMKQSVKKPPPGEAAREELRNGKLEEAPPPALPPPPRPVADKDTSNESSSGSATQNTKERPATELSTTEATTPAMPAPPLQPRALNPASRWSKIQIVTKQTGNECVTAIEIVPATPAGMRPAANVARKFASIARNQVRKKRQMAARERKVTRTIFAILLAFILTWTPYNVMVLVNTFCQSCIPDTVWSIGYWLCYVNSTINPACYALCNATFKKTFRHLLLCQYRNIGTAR

[5] = molecular target: C-X-C chemokine receptor type 4 (Homo sapiens) (UniProt P61073); assay: Antagonist activity at human Gi/o-coupled CXCR4 expressed in mouse C2C12 cells assessed as inhibition in CXCL12-induced beta-arrestin 2 recruitment at 20 uM incubated for 30 mins followed by CXCL12 addition and measured after 90 or 180 mins by pathhunter beta-arrestin assay relative to control; assay type: cell-based; summary of the method: as §1
Sequence of C-X-C chemokine receptor type 4 (Homo sapiens) (P61073 whole entry): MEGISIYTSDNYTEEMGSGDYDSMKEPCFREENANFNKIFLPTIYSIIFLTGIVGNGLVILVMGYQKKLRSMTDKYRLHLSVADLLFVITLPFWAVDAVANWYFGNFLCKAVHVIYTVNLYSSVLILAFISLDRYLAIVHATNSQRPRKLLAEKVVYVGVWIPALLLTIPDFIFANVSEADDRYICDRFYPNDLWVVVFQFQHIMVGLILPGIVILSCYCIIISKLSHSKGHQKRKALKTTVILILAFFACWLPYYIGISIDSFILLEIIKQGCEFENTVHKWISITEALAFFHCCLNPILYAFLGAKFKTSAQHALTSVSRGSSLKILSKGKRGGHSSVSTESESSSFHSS

[6] = molecular target: T4, Orexin receptor type 2 (Homo sapiens) (UniProt O43614); assay: (§3) Antagonist activity at human Gq-coupled HCRTR2 expressed in CHOK1 cells assessed as inhibition in Orexin A-induced beta-arrestin 2 recruitment at 20 uM incubated for 30 mins followed by Orexin A addition and measured after 90 or 180 mins by pathhunter beta-arrestin assay relative to control; assay type: cell-based; summary of the method: as §1
T4 sequence (whole entry): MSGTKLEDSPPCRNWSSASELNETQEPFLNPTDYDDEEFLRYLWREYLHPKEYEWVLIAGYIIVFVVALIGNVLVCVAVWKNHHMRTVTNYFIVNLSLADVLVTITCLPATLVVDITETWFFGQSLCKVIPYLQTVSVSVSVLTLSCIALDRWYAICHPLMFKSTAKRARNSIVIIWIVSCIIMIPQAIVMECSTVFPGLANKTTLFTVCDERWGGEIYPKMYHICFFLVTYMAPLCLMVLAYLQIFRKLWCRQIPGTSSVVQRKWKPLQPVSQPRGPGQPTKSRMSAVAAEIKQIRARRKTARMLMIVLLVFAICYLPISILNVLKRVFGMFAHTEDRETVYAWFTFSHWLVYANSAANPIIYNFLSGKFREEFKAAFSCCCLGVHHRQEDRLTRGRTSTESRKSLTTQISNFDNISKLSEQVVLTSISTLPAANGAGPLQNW

[7] = molecular target: T5, Prolactin-releasing peptide receptor (Homo sapiens) (UniProt P49683); assay: as §3, with “PRLHR” for “HCRTR2”, “prolactin releasing peptide (1 to 31)-induced” for “Orexin A-induced”, “prolactin releasing peptide (1 to 31)” for “Orexin A”; assay type: cell-based; summary of the method: as §1
T5 sequence (whole entry): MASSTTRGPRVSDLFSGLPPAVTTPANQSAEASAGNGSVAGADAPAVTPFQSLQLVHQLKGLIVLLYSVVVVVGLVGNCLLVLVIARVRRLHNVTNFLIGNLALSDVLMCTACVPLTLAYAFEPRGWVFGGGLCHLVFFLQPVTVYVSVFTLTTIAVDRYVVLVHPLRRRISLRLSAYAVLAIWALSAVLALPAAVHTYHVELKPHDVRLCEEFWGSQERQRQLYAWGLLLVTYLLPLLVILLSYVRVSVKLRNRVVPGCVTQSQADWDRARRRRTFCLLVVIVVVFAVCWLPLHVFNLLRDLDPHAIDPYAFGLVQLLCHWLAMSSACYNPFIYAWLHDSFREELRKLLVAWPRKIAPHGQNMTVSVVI

[8] = molecular target: T6, Glucose-dependent insulinotropic receptor (Homo sapiens) (UniProt Q8TDV5); assay: Antagonist activity at human GPR119 assessed as inhibition in oleoylethanolamide-induced beta-arrestin 2 recruitment at 20 uM incubated for 30 mins followed by oleoylethanolamide addition and measured after 90 or 180 mins by pathhunter beta-arrestin assay relative to control; summary of the method: as §1
T6 sequence (whole entry): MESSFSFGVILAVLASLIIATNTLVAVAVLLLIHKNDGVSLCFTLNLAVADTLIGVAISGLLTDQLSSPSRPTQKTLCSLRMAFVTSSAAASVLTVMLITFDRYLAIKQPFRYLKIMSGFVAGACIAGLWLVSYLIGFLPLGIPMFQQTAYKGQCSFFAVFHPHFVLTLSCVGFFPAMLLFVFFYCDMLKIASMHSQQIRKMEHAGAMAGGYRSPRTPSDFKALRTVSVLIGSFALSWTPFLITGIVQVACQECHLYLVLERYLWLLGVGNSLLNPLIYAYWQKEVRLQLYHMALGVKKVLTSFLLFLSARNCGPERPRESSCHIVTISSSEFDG

[9] = molecular target: D(2) dopamine receptor (Homo sapiens) (UniProt P14416); assay: Antagonist activity at human Gi/o-coupled DRD2L expressed in CHOK1 cells assessed as inhibition in dopamine-induced beta-arrestin 2 recruitment at 20 uM incubated for 30 mins followed by dopamine addition and measured after 90 or 180 mins by pathhunter beta-arrestin assay relative to control; assay type: cell-based; summary of the method: as §1
Sequence of D(2) dopamine receptor (Homo sapiens) (P14416 whole entry): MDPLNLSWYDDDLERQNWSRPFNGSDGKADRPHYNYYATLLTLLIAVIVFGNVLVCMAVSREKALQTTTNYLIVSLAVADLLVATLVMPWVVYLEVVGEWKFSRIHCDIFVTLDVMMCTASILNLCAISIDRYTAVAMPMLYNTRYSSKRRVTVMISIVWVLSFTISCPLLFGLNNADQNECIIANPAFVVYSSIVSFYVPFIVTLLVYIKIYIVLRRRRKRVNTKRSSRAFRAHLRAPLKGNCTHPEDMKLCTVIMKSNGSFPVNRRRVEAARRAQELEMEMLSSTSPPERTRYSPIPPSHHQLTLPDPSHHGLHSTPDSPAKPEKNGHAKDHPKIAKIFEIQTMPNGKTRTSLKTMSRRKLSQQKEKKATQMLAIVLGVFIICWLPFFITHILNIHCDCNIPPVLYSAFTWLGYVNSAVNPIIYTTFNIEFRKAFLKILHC

Cannabinoid receptor 1 [10] = molecular target: T7, Cannabinoid receptor 1 (Homo sapiens, UniProt P21554); assay: Antagonist activity at human Gi/o-coupled CNR1 expressed in CHOK1 cells assessed as inhibition in CP55940-induced beta-arrestin 2 recruitment at 20 uM incubated for 30 mins followed by CP55940 addition and measured after 90 or 180 mins by pathhunter beta-arrestin assay relative to control; assay type: cell-based; summary of the method: as §1
T7 sequence (P21554 whole entry): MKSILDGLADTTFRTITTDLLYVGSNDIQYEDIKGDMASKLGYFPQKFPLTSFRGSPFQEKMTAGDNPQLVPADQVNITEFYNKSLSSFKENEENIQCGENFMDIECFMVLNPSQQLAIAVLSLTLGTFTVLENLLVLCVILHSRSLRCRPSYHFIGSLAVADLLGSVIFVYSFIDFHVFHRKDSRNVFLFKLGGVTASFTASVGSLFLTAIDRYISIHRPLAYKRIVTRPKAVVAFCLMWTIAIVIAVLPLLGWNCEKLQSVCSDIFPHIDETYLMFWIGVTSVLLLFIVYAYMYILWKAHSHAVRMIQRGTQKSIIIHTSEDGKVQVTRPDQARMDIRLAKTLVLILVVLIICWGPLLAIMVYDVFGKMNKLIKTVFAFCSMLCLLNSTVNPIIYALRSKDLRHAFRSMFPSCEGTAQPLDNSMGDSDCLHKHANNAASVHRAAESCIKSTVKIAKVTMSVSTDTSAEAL

[11] = molecular target: T8, Neuropeptide S receptor (Homo sapiens) (UniProt Q6W5P4); assay: as §3, with “NPSR1b” for “HCRTR2”, “human U2OS” for “CHOK1”, “neuropeptide S-induced” for “Orexin A-induced”, “neuropeptide S” for “Orexin A”; assay type: cell-based; summary of the method: as §1
T8 sequence (whole entry): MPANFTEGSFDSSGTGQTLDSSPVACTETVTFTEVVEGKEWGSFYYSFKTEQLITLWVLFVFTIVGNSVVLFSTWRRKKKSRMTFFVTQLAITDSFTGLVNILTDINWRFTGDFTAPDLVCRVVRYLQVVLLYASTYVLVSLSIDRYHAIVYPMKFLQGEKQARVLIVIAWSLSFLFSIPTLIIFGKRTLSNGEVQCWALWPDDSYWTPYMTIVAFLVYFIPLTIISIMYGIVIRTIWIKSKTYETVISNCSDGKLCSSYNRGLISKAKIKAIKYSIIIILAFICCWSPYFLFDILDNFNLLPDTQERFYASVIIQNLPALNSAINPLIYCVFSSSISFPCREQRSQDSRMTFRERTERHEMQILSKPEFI

[12] = molecular target: Histamine H1 receptor (Homo sapiens) (UniProt P35367); settings: at 20 µM
Sequence of Histamine H1 receptor (Homo sapiens) (P35367 whole entry): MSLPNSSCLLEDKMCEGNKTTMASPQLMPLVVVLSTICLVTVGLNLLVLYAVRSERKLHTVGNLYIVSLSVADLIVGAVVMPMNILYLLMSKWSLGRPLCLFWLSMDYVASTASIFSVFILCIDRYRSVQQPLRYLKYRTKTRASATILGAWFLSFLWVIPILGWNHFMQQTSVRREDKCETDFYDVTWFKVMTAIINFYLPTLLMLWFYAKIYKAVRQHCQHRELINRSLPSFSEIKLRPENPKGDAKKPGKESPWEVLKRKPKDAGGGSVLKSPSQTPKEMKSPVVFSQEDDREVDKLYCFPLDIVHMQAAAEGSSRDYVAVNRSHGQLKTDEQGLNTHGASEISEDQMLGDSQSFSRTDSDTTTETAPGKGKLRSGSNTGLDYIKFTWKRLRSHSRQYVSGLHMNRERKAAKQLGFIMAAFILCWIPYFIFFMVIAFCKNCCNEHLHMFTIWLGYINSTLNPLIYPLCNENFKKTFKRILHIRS

Mus musculus [13] = assay: Suppression of drug-induced morphine-seeking behavior in C57BL/6J mouse assessed as reduction in stress-induced reinstatement of morphine-CPP at 60 nmol, icv administered 15 mins prior to testing by forced swim test
Mus musculus [14] = assay: Suppression of drug-induced cocaine-seeking behavior in C57BL/6J mouse assessed as reduction in morphine-conditioned place preference at 60 nmol, icv administered 20 mins prior to behavioral morphine addition measured twice weekly for 7 weeks; assay type: functional, organism-based; settings: in the assay text read “morphine-seeking” for “cocaine-seeking”
Summary of the method: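 Male C57BL/6J mice, 7–11 weeks, 20–33 g. Three-compartment counterbalanced place conditioning. Test agent given i.c.v. in 10% Solutol HS 15/90% saline, 20 min before morphine (10 mg/kg i.p., in 0.9% saline). Mice then confined 40 min in the paired outer chamber. Saline i.p. conditioning in the opposite chamber followed 4 h later. Preference was scored in a 30 min automated test. n = 16–30/group; two-way ANOVA with Tukey post hoc.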

Cannabinoid receptor 1 [15] = molecular target: T7, Cannabinoid receptor 1; assay: (§4) Antagonist activity at human Gi/o-coupled CNR1 expressed in CHOK1 cells assessed as inhibition in CP55940-induced beta-arrestin 2 recruitment incubated for 30 mins followed by CP55940 addition and measured after 90 or 180 mins by pathhunter beta-arrestin assay; assay type: cell-based
Summary of the method: as §1, with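 “min. […]” for “min.”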

Prostacyclin receptor [16] = molecular target: T2, Prostacyclin receptor; assay: Antagonist activity at human Gs-coupled PTGIR assessed as inhibition in beraprost-induced beta-arrestin 2 recruitment incubated for 30 mins followed by beraprost- addition and measured after 90 or 180 mins by pathhunter beta-arrestin assay
Summary of the method: as §1, with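 “min. […]” for “min.”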

[17] = molecular target: T9, Glucose-dependent insulinotropic receptor (Homo sapiens, UniProt Q8TDV5); assay: Antagonist activity at human GPR119 expressed in human HEK293 cells assessed as inhibition in agonist-induced beta-arrestin 2 recruitment incubated for 30 mins followed by agonist addition and measured after 90 or 180 mins by pathhunter beta-arrestin assay; assay type: cell-based
T9 sequence (Q8TDV5 whole entry): T6 sequence (whole entry)
Summary of the method: as §1, with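 “min. […]” for “min.”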

Neuropeptide S receptor = molecular target: T10, Neuropeptide S receptor (Homo sapiens, UniProt Q6W5P4); assay: Antagonist activity at human Gq-coupled NPSR1b expressed in human U2OS cells assessed as inhibition in neuropeptide S-induced beta-arrestin 2 recruitment incubated for 30 mins followed by neuropeptide S addition and measured after 90 or 180 mins by pathhunter beta-arrestin assay; assay type: cell-based
T10 sequence (Q6W5P4 whole entry): T8 sequence (whole entry)
Summary of the method: as §1, with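 “min. […]” for “min.”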

[18] = molecular target: T11, Prolactin-releasing peptide receptor (Homo sapiens, UniProt P49683); assay: as §4, with “Gq-coupled PRLHR” for “Gi/o-coupled CNR1”, “prolactin releasing peptide (1 to 31)-induced” for “CP55940-induced”, “prolactin releasing peptide (1 to 31)” for “CP55940”; assay type: cell-based
T11 sequence (P49683 whole entry): T5 sequence (whole entry)
Summary of the method: as §1, with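 “min. […]” for “min.”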

Cannabinoid receptor 2 [19] = molecular target: T1, Cannabinoid receptor 2; assay: Antagonist activity at human Gi/o-coupled CNR2 expressed in CHOK1 cells assessed as inhibition in CP55940-induced beta-arrestin 2 recruitment incubated for 30 mins followed by CP55940 addition and measured after 90 or 180 mins by pathhunter beta-arrestin assay; assay type: cell-based
Summary of the method: as §1, with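 “min. […]” for “min.”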

Structure (SMILES)	inhibition (Cannabinoid receptor 2 [1])	inhibition (Prostacyclin receptor [2])	inhibition [3]	inhibition [4]	inhibition [5]	inhibition [6]	inhibition [7]	inhibition [8]	inhibition [9]	inhibition (Cannabinoid receptor 1 [10])	inhibition [11]	inhibition [12]	Activity (Mus musculus [13])	Activity (Mus musculus [14])	IC50 (Cannabinoid receptor 1 [15])	IC50 (Prostacyclin receptor [16])	IC50 [17]	IC50 (Neuropeptide S receptor)	IC50 [18]	IC50 (Cannabinoid receptor 2 [19])
COC(=O)[C@@H]1[C@H]2C[C@H]3c4[nH]c5ccccc5c4CCN3C[C@@H]2CC[C@@H]1O	20%	8%	5%	4%	21%	9%	1%	8%	102%	35%	-3%	–	–	–	–	–	–	–	–	–
CC[C@]12CCCN3CCc4c(n(c5ccccc45)[C@@](O)(C(=O)OC)C1)[C@@H]32	11%	-3%	8%	-8%	10%	9%	3%	3%	-10%	0%	–	5%	inactive	inactive	–	–	–	–	–	–
CC[C@@]12C=C(C(=O)OC)n3c(c(c4ccccc43)CCN(/C=C/C(=O)OC)CCC1)[C@@H]2c1ccc(O)cc1	39%	84%	65%	67%	40%	10%	70%	35%	11%	26%	24%	16%	–	–	–	–	–	–	–	–
CC[C@]12CCCN(C(=O)c3cccc(Br)c3)CCc3c(n(c4ccccc34)C(=O)C1)[C@@H]2OC	–	–	–	–	–	–	–	–	–	–	–	–	–	–	4.95 µM	12.5 µM	4.62 µM	3.9 µM	13.8 µM	25.7 µM
CC[C@@]1(CC(=O)NC2CCCC2)CCCN2CCc3c([nH]c4ccccc34)[C@@H]21	17%	41%	28%	43%	4%	8%	18%	2%	98%	1%	–	21%	–	–	–	–	–	–	–	–
CC[C@]12CCCN3CC[C@]4(C(=O)c5ccccc5N4C(=O)C1)[C@@H]32	13%	22%	6%	22%	-10%	16%	-7%	5%	-5%	0%	-10%	-3%	–	–	–	–	–	–	–	–
CC[C@@]1(CC(=O)OC)CCCN2CC[C@]3(O)C(=Nc4ccccc43)[C@@H]21	2%	22%	17%	24%	-9%	-4%	26%	-2%	0%	4%	–	8%	–	–	–	–	–	–	–	–
